In ChEMBL document CHEMBL1147245, “Chemistry of renieramycins. Part 3.(1) isolation and structure of stabilized renieramycin type derivatives possessing antitumor activity from Thai sponge Xestospongia species, pretreated with potassium cyanide” (J Nat Prod, 2003):

Experiments:
Type in all cases: functional, cell-based
HCT-116 = test: Cytotoxicity against human HCT116 cells after 4 days; conditions: HCT-116, 96 h
Summary of the method: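 HCT116 cells seeded as single-cell suspension at 2×10^3 cells/well onto serially diluted compounds, cultured 4 days; growth read with a cell counting kit. IC50 taken as concentration giving 50% growth inhibition relative to untreated control.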

QG-56 = test: Cytotoxicity against human QG56 cells after 4 days; conditions: QG-56, 96 h
DLD-1 = test: Cytotoxicity against human DLD1 cells after 4 days; conditions: DLD-1, 96 h
NCI-H460 = test: Cytotoxicity against human NCI-H460 cells after 4 days; conditions: NCI-H460, 96 h

For `COc1cc2c(cc1O)CCN[C@]21CS[C@@H]2c3c(OC(C)=O)c(C)c4c(c3[C@H](COC1=O)N1[C@@H]2[C@H]2c3c(cc(C)c(OC)c3O)C[C@@H]([C@@H]1C#N)N2C)OCO4` [ECTEINASCIDIN 770], the IC50 (HCT-116) was 1.2 nM, the IC50 (QG-56) was 3.9 nM and the IC50 (DLD-1) was 2.4 nM. For the same compound, the IC50 (NCI-H460) was 0.64 nM.

`C/C=C(/C)C(=O)OC[C@H]1C2=C(C[C@H]3[C@H]4C5=C(C[C@@H]([C@H](C#N)N13)N4C)C(=O)C(C)=C(OC)C5=O)C(=O)C(C)=C(OC)C2=O` [RENIERAMYCIN M] was tested, and the IC50 (HCT-116) was 7.9 nM, the IC50 (QG-56) was 19 nM and the IC50 (DLD-1) was 9.6 nM. For the same compound, the IC50 (NCI-H460) was 5.9 nM.

In the case of `C/C=C(/C)C(=O)OC[C@H]1C2=C(C[C@H]3[C@H]4c5c(O)c(OC)c(C)c(O)c5[C@H](O)[C@@H]([C@H](C#N)N13)N4C)C(=O)C(C)=C(OC)C2=O` [RENIERAMYCIN N], the IC50 (HCT-116) is reported as 5.6 nM, the IC50 (QG-56) is reported as 11 nM and the IC50 (DLD-1) is reported as 5.7 nM. For the same compound, the IC50 (NCI-H460) was 6.7 nM.

`C/C=C(/C)C(=O)OC[C@H]1C2=C(C[C@H]3[C@H]4C5=C(C(=O)C(C)=C(OC)C5=O)[C@H](O)[C@@H]([C@H](C#N)N13)N4C)C(=O)C(C)=C(OC)C2=O` [RENIERAMYCIN O] showed an IC50 (HCT-116) of 28 nM and an IC50 (QG-56) of 40 nM.

`COC1=C(C)C(=O)C2=C(C1=O)[C@@H]1[C@@H]3CC4=C(C(=O)C(OC)=C(C)C4=O)[C@H](CNC(=O)C(C)=O)N3[C@@H](C#N)[C@H](C2)N1C` [SAFRAMYCIN A] was tested, and the IC50 (HCT-116) was 0.4 nM, the IC50 (QG-56) was 5.5 nM and the IC50 (DLD-1) was 0.6 nM. It also gave an IC50 (NCI-H460) of 2.1 nM.
